Data reported in publication PMC5843917 (Journal of the Renin-Angiotensin-Aldosterone System: JRAAS, 2017).

Assays:
[1] = cited from earlier work
[2] = tested on: urine aldosterone; assay: 24-hour urine aldosterone excretion after multiple dosing; format: in vivo, human; details: spironolactone 25 mg/d
Method in brief: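 Once-daily oral dosing for 8 days in healthy adults (0.1–100 mg; solution in degassed Sprite; double-dummy with an MR antagonist capsule). Urine pooled over 24 h from pre-dose Day 3 to pre-dose Day 4, and from pre-dose Day 7 to pre-dose Day 8, and assayed for aldosterone. Data ln-transformed and fitted with a mixed model (fixed treatment and period, random subject). Ratios of LS geometric means with 90% CIs.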

[3] = tested on: plasma aldosterone, corticosterone, 11-deoxycorticosterone; assay: IV ACTH challenge Day 8: plasma aldosterone and precursors; format: in vivo, human
Method in brief: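 After 8 days of oral once-daily dosing in healthy adults, an IV ACTH challenge was given 1 h post-dose on Day 8. Plasma aldosterone, corticosterone and 11-deoxycorticosterone were drawn at −15 min (baseline) and at 30 and 60 min post-challenge. Read-out was change from pre-challenge, averaged over 30 and 60 min. Stimulated aldosterone was fitted with a hyperbolic Imax model against dose and plasma drug level.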

[4] = tested on: plasma cortisol and 11-deoxycortisol (CYP11B1); assay: IV ACTH challenge Day 8: plasma cortisol and 11-deoxycortisol; format: in vivo, human; details: spironolactone 25 mg/d
Method in brief: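 IV ACTH challenge 1 h after the Day 8 oral dose, following daily dosing at 0.1–100 mg in healthy adults (crossover with placebo and an MR antagonist). Plasma cortisol and 11-deoxycortisol were drawn at −15, 30 and 60 min. Read-out was mean change from pre-challenge, with cortisol expressed as the average post-challenge concentration over the 1-h period.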

[5] = Safety and tolerability in healthy subjects; format: in vivo, human; details: multiple administration, ASEB
Method in brief: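 Two studies in healthy adults confined to the unit: a single ascending oral dose (0.1–300 mg) and once-daily dosing for 8 days (0.1–100 mg) with placebo and an MR antagonist in double-dummy crossover. Safety covered vital signs, ECG, and hepatic and renal laboratory tests. Blood pressure was taken repeatedly over Days 3 and 7. Average MAP = area under the MAP–time curve to 24 h divided by 24 h.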

[6] = tested on: plasma aldosterone; assay: Basal plasma aldosterone concentration; format: in vivo, human; details: multiple dose, model estimate (CV%)
[7] = tested on: urinary K+ excretion; assay: 24-hour urinary K+ excretion Days 3 and 7; format: in vivo, human; details: spironolactone 25 mg/d
[8] = tested on: serum K+; assay: Basal serum potassium after multiple dosing; format: in vivo, human; details: model estimate (CV%)
[9] = tested on: serum K+; assay: Oral K+ challenge Day 7: serum K+ and K+ renal clearance; format: in vivo, human
Method in brief: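 On Day 7 of once-daily oral dosing, healthy adults received an oral 40 mEq K+ load 3 h post-dose. Dietary K+ that day was cut by 40 mEq to hold daily intake at 125 mEq. Serum K+ was followed for 5 h post-challenge, and Cavg was taken over 5 h. Renal clearance = urinary excretion / serum AUC. Post-challenge K+ was fitted with a hyperbolic Emax model (additive above placebo).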

[10] = tested on: aldosterone and cortisol; details: cited from earlier work
[11] = tested on: blood pressure, ACTH-stimulated cortisol; details: primary hypertension, all doses tested; cited from earlier work

## C[C@]12CCC(=O)C=C1CC[C@@H]1[C@@H]2[C@@H](O)C[C@]2(C=O)[C@@H](C(=O)CO)CC[C@@H]12 [aldosterone]
[1]
  disappearance half-life of radiolabeled aldosterone: 35 min

## CC(=O)S[C@@H]1CC2=CC(=O)CC[C@]2(C)[C@H]2CC[C@@]3(C)[C@@H](CC[C@@]34CCC(=O)O4)[C@H]12 [Spironolactone]
[2]
  effect on urine aldosterone excretion: elevated urine aldosterone excretion
[3]; spironolactone 25 mg/d, Day 8
  effect on PAC following the ACTH challenge: no effect on PAC
[3]; stimulated, post-ACTH, model estimate (CV%)
  Spironolactone (50 mg) effect on PAC: 18 (89%) pg/ml
[4]
  plasma cortisol after ACTH challenge compared to placebo: No differences
[5]
  effects on mean arterial pressure (MAP): no clear effects
[6]
  Spironolactone (50 mg) effect on PAC: 49 (19%) pg/ml
[7]; Day 3, placebo 99±19
  24-hour urinary K+ excretion (mean±SD): 97 ± 20 mmol
[7]; Day 7, placebo 110±23
  24-hour urinary K+ excretion (mean±SD): 117 ± 17 mmol
[8]
  Spironolactone (50 mg) effect on K+: 0.02 (232%) mM
[9]; spironolactone 25 mg/d, Day 7
  average serum K+ over 5 h post oral K+ challenge (Cavg, mean±SD): 4.5 ± 0.2 mmol/L
[9]; stimulated, post-K+ challenge, model estimate (CV%)
  Spironolactone (50 mg) effect on K+: 0.09 (68%) mM

## N#Cc1ccc([C@H]2CCc3cncn32)c(F)c1 [LCI699]
[10]; Na+-depleted healthy volunteers, dose-dependent
  plasma and 24-h urinary aldosterone: decreased both plasma and 24-h urinary aldosterone
[10]; all three doses (0.5, 1 and 3 mg)
  ACTH-stimulated aldosterone elevation: inhibited ACTH-stimulated aldosterone elevation
[10]; higher dose of 3 mg
  ACTH-stimulated cortisol production: significantly inhibited ACTH-stimulated cortisol production
[11]
  ACTH-stimulated cortisol production: significantly inhibited ACTH-stimulated cortisol production
